Assay results taken from BindingDB's records for doi:10.1128/aac.00067-07 (Rutgers University, 2007).
Converted amounts (≈) assume the structure as drawn.

What was measured:
1,3-beta-glucan synthase [1] = molecular target: 1,3-beta-glucan synthase (Pichia kudriavzevii, UniProt Q4U2W2); assay: Inhibition of FKS1 from Candida krusei 98 isolate
Summary of the method: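 Glucan synthase enzyme complex isolated from the pretreatment clinical strain Ck-98 and titrated with the echinocandin. Inhibition curves were fitted with a sigmoidal variable-slope dose-response model to give IC50 in ng/ml.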

1,3-beta-glucan synthase [2] = molecular target: 1,3-beta-glucan synthase (Pichia kudriavzevii, UniProt Q4U2W2, F655C); assay: Inhibition of FKS1 T2080K mutant from Candida krusei 100 isolate
1,3-beta-glucan synthase (Pichia kudriavzevii, UniProt Q4U2W2, F655C), sequence (Q4U2W2 entry or part of it F655C): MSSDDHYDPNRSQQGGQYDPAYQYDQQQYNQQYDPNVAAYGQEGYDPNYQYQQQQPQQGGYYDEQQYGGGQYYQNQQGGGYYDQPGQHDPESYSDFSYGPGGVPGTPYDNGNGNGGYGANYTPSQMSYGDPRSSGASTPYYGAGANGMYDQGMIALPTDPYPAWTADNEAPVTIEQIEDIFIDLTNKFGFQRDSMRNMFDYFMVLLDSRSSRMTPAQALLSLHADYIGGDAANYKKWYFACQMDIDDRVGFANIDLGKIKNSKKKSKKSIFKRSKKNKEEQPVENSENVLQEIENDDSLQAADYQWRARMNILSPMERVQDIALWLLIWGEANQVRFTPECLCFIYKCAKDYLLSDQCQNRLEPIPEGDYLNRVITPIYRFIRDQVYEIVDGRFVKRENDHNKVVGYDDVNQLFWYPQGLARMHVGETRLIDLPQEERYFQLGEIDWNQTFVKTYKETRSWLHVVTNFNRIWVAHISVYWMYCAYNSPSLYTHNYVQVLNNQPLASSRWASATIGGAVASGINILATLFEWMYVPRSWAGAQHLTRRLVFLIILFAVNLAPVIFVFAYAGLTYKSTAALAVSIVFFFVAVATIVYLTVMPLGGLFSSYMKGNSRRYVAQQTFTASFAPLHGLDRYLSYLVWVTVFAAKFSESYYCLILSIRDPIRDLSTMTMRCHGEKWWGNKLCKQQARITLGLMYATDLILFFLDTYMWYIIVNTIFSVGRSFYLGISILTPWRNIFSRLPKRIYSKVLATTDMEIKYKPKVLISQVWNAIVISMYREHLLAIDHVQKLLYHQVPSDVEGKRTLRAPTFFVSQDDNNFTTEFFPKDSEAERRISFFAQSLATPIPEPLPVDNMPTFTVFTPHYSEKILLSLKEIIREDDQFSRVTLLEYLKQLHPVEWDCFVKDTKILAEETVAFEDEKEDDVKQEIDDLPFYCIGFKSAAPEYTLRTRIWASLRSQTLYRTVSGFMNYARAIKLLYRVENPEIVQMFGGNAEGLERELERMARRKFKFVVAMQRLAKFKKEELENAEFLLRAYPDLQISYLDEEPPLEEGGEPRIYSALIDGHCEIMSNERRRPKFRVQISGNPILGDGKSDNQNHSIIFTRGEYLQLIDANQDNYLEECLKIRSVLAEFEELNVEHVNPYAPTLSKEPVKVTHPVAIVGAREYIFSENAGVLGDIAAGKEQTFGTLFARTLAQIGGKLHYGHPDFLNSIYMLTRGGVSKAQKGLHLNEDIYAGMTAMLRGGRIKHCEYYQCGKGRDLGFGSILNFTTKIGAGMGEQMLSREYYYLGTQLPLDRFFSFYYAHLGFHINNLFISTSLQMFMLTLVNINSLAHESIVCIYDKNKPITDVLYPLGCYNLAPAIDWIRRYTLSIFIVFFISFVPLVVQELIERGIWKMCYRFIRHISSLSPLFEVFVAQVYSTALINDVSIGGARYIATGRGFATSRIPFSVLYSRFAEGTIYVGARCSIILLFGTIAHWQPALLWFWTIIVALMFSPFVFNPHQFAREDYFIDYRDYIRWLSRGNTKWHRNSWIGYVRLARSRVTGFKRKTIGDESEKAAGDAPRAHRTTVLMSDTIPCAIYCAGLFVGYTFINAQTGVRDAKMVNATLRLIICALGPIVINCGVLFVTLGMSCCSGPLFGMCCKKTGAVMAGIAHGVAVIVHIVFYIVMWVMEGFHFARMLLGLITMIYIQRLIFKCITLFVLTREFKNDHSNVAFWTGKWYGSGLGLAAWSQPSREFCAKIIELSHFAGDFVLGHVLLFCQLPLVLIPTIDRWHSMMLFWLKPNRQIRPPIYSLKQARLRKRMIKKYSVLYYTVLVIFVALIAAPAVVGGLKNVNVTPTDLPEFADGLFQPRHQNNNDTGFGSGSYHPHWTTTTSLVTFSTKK
Summary of the method: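 Glucan synthase enzyme complex isolated from posttreatment strain Ck-100. Caspofungin titrated against the enzyme. Inhibition curve fitted with a two-site competition algorithm to give IC50 in ng/ml.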

1,3-beta-glucan synthase (Pichia kudriavzevii, UniProt Q4U2W2), sequence (Q4U2W2 whole entry): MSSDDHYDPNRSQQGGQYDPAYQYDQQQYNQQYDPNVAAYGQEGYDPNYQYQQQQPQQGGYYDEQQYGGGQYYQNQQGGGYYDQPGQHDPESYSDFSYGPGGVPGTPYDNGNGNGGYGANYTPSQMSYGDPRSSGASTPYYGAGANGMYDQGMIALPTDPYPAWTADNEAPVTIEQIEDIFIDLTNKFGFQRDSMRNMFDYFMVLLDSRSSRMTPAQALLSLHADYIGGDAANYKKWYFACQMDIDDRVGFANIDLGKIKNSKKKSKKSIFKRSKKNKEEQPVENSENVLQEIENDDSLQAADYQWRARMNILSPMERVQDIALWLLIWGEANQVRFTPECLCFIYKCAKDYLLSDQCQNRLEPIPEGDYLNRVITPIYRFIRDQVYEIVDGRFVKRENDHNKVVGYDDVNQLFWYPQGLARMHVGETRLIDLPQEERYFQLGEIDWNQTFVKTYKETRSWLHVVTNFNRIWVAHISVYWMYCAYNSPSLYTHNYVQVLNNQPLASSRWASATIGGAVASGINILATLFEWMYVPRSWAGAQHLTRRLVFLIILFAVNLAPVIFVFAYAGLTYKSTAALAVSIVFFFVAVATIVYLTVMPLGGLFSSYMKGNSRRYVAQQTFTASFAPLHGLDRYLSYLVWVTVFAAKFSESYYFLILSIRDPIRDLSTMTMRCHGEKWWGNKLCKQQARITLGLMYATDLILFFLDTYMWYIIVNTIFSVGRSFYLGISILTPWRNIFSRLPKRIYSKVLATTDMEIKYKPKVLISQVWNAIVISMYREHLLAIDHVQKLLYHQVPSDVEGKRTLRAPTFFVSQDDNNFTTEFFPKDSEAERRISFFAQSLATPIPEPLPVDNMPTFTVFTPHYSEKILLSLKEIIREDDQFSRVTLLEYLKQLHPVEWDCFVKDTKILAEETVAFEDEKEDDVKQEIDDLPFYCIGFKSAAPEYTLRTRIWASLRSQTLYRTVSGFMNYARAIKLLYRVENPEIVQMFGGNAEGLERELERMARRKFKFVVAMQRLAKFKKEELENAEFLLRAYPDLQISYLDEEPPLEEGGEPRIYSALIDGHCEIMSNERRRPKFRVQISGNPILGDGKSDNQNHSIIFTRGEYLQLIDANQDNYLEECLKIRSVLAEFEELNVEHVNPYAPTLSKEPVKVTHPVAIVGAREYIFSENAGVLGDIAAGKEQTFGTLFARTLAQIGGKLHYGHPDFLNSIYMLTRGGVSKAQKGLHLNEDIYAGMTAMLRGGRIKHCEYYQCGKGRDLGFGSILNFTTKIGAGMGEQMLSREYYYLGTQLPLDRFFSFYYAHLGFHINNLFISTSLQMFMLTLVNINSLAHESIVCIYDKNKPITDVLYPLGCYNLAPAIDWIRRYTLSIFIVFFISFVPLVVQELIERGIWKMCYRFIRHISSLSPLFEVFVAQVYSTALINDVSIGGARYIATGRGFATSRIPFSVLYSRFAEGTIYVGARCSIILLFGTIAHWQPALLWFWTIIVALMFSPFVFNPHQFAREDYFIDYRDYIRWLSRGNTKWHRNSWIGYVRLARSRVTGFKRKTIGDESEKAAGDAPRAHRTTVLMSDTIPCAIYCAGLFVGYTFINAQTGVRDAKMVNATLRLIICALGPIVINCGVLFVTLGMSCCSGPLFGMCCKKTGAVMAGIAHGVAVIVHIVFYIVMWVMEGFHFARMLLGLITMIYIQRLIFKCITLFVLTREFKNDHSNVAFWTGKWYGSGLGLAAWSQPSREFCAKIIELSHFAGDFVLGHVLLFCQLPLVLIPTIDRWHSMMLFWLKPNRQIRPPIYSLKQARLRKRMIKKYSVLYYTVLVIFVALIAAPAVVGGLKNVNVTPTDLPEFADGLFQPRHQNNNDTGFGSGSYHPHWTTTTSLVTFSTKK

Structure (SMILES): CCC(C)CC(C)CCCCCCCCC(=O)N[C@H]1C[C@@H](O)[C@@H](NCCN)NC(=O)[C@@H]2[C@@H](O)CCN2C(=O)[C@H]([C@H](O)CCN)NC(=O)[C@H]([C@H](O)[C@@H](O)c2ccc(O)cc2)NC(=O)[C@@H]2C[C@@H](O)CN2C(=O)[C@H]([C@@H](C)O)NC1=O (some centres not stated) [CHEBI:474180]
- IC50 (1,3-beta-glucan synthase [1]): 0.0068 µg/mL (≈ 0.00622 µM)
- IC50 (1,3-beta-glucan synthase [2]): 3.94 µg/mL (≈ 3.61 µM)
